Measurements taken from ChEMBL document CHEMBL4196091 (Eur J Med Chem, 2018).
pIC50: −log10 of the molar value. Active and inactive are the calls of the source. The calls are words filed in the database; no cut-off is given here.

Experiments:
HEK293 = experiment: Antiproliferative activity against HEK293 cells after 2 days by MTT assay; type: ADME, cell-based; conditions: Homo sapiens, HEK293, 48 h
MCF7 = experiment: Antiproliferative activity against human MCF7 cells after 2 days by MTT assay; type: functional, cell-based; conditions: MCF7, 48 h
A549 [1] = experiment: Antiproliferative activity against human A549 cells after 2 days by MTT assay; type: functional, cell-based; conditions: A549, 48 h
HT-29 [2] = experiment: Antiproliferative activity against human HT-29 cells after 2 days by MTT assay; type: functional, cell-based; conditions: HT-29, 48 h
A549 [3] = experiment: Cell cycle arrest in human A549 cells assessed as accumulation at S phase at 15 nM after 24 hrs by propidium iodide staining based flow cytometry (reference value: 15 +/- 6%); type: functional
How it was run: (§1)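 A549 cells maintained in DMEM (1 g/L glucose, 2 mM glutamine, penicillin/streptomycin/amphotericin B, 10% FBS) and treated for 24 h. Cells were then fixed, RNase-treated and stained with propidium iodide. DNA content was measured by flow cytometry to give cell-cycle phase distribution, including a sub-G1 peak. Data are means (±SD) of two experiments.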

A549 [4] = experiment: Cell cycle arrest in human A549 cells assessed as accumulation at G2/M phase at 15 nM after 24 hrs by propidium iodide staining based flow cytometry (reference value: 11 +/- 4%); type: functional; how it was run: as §1
HT-29 [5] = experiment: Downregulation of hTERT gene expression in human HT-29 cells assessed as hTERT mRNA level at […] after 48 hrs by RT-PCR method (reference value: 100%); type: functional
A549 [6] = experiment: Cell cycle arrest in human A549 cells assessed as accumulation at sub-G0 phase at 15 nM after 24 hrs by propidium iodide staining based flow cytometry (reference value: 2 +/- 1%); type: functional; how it was run: as §1
A549 [7] = experiment: Cell cycle arrest in human A549 cells assessed as accumulation at G0/G1 phase at 15 nM after 24 hrs by propidium iodide staining based flow cytometry (reference value: 73 +/- 3%); type: functional; how it was run: as §1
HT-29 [8] = experiment: Downregulation of VEGF gene expression in human HT-29 cells assessed as VEGF mRNA level at […] after 48 hrs by RT-PCR method (reference value: 100%); type: functional
A549 [9] = experiment: Cell cycle arrest in human A549 cells assessed as accumulation at G2/M phase at 3 nM after 24 hrs by propidium iodide staining based flow cytometry; type: functional; how it was run: as §1
HT-29 [10] = experiment: Downregulation of c-Myc gene expression in human HT-29 cells assessed as c-Myc mRNA level at […] after 48 hrs by RT-PCR method (reference value: 100%); type: functional
HT-29 [11] = experiment: Inhibition of VEGF protein secretion in human HT-29 cells assessed as VEGF protein level at […] after 48 hrs by ELISA (reference value: 100%); type: functional; set-up: scale not given: the % may be the effect or the level left
HT-29 [12] = experiment: Inhibition of VEGF protein secretion in human HT-29 cells assessed as VEGF protein level at 3 nM after 48 hrs by ELISA (reference value: 100%); type: functional; set-up: scale not given: the % may be the effect or the level left
How it was run: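 HT-29 cells (1.5 x 10^5 per well, six-well plate) seeded 24 h, then treated 48 h with DMSO control; secreted VEGF in culture supernatant measured by human VEGF ELISA kit, expressed as percentage of control. At least three measurements.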

HT-29 [13] = experiment: Downregulation of hTERT gene expression in human HT-29 cells assessed as hTERT mRNA level at 3 nM after 48 hrs by RT-PCR method (reference value: 100%); type: functional
How it was run: (§2)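 HT-29 cells (1.5 x 10^5 per well, six-well plate) seeded 24 h, then exposed 48 h with DMSO control; total RNA extracted, target mRNA quantified by TaqMan RT-qPCR, normalized to β-actin, expressed as percentage of control. At least three measurements; one-sample t-tests.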

HT-29 [14] = experiment: Downregulation of VEGF gene expression in human HT-29 cells assessed as VEGF mRNA level at 3 nM after 48 hrs by RT-PCR method (reference value: 100%); type: functional; how it was run: as §2
HT-29 [15] = experiment: Downregulation of c-Myc gene expression in human HT-29 cells assessed as c-Myc mRNA level at 3 nM after 48 hrs by RT-PCR method (reference value: 100%); type: functional; how it was run: as §2
A549 [16] = experiment: Cell cycle arrest in human A549 cells assessed as accumulation at G2/M phase at antiproliferative IC50 after 24 hrs by propidium iodide staining based flow cytometry; type: functional
How it was run: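 A549 cells kept in DMEM (1 g/L glucose, 2 mM glutamine, antibiotics, amphotericin B, 10% FBS), treated 24 h with compound from 10 mM DMSO stock; fixed, RNase-treated, stained with propidium iodide, DNA content read by flow cytometry for phase distribution. Average (±SD) of two experiments.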

A549 [17] = experiment: Cell cycle arrest in human A549 cells assessed as accumulation at G0/G1 phase at 20 nM after 24 hrs by propidium iodide staining based flow cytometry (reference value: 73 +/- 3%); type: functional; how it was run: as §1
A549 [18] = experiment: Cell cycle arrest in human A549 cells assessed as accumulation at S phase at 20 nM after 24 hrs by propidium iodide staining based flow cytometry (reference value: 15 +/- 6%); type: functional; how it was run: as §1
A549 [19] = experiment: Cell cycle arrest in human A549 cells assessed as accumulation at G2/M phase at 20 nM after 24 hrs by propidium iodide staining based flow cytometry (reference value: 11 +/- 4%); type: functional; how it was run: as §1
A549 [20] = experiment: Cell cycle arrest in human A549 cells assessed as accumulation at sub-G0 phase at 20 nM after 24 hrs by propidium iodide staining based flow cytometry (reference value: 2 +/- 1%); type: functional; how it was run: as §1
HT-29 [21] = experiment: Inhibition of VEGF protein secretion in human HT-29 cells assessed as VEGF protein level at 10 nM after 48 hrs by ELISA (reference value: 100%); type: functional; set-up: scale not given: the % may be the effect or the level left
HT-29 [22] = experiment: Downregulation of c-Myc gene expression in human HT-29 cells assessed as c-Myc mRNA level at 10 nM after 48 hrs by RT-PCR method (reference value: 100%); type: functional
How it was run: (§3)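 HT-29 cells were taken at 70–80% confluence and seeded at 1.5 x 10^5 per well. After 24 h they were exposed to compound for 48 h. Total RNA was isolated and TaqMan RT-qPCR run for VEGF-A, c-MYC and hTERT, normalized to β-actin. Expression is given as percent of DMSO control, with at least three measurements and one-sample t-tests.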

HT-29 [23] = experiment: Downregulation of hTERT gene expression in human HT-29 cells assessed as hTERT mRNA level at 10 nM after 48 hrs by RT-PCR method (reference value: 100%); type: functional; how it was run: as §3
HT-29 [24] = experiment: Downregulation of VEGF gene expression in human HT-29 cells assessed as VEGF mRNA level at 10 nM after 48 hrs by RT-PCR method (reference value: 100%); type: functional; how it was run: as §3
A549 [25] = experiment: Cell cycle arrest in human A549 cells assessed as accumulation at G2/M phase at 0.5 times antiproliferative IC50 after 24 hrs by propidium iodide staining based flow cytometry; type: functional; how it was run: as §1
A549 [26] = experiment: Cell cycle arrest in human A549 cells assessed as accumulation at S phase at 50 nM after 24 hrs by propidium iodide staining based flow cytometry (reference value: 15 +/- 6%); type: functional; how it was run: as §1
A549 [27] = experiment: Cell cycle arrest in human A549 cells assessed as accumulation at G0/G1 phase at 50 nM after 24 hrs by propidium iodide staining based flow cytometry (reference value: 73 +/- 3%); type: functional; how it was run: as §1
A549 [28] = experiment: Cell cycle arrest in human A549 cells assessed as accumulation at sub-G0 phase at 50 nM after 24 hrs by propidium iodide staining based flow cytometry (reference value: 2 +/- 1%); type: functional; how it was run: as §1
A549 [29] = experiment: Cell cycle arrest in human A549 cells assessed as accumulation at G2/M phase at 50 nM after 24 hrs by propidium iodide staining based flow cytometry (reference value: 11 +/- 4%); type: functional; how it was run: as §1

SMILES | pIC50 (MCF7) | pIC50 (A549 [1]) | pIC50 (HT-29 [2]) | pIC50 (HEK293) | Activity (A549 [3]) [%] | Activity (A549 [4]) [%] | Activity (A549 [6]) [%] | Activity (A549 [7]) [%] | other results
COc1cc2c(c(OC)c1OC)-c1ccc(OC)c(=O)cc1[C@@H](NC(=O)CC1CCCCC1)CC2 | 8.05 | 7.71 | 8.06 | 7.98 |  |  |  |  | 
COc1cc2c(c(OC)c1OC)-c1ccc(OC)c(=O)cc1[C@@H](NC(=O)c1ccc(Cl)cc1)CC2 | 8.17 | 8.18 | 8.75 | 8.00 | 14 | 48 | 2 | 27 | Activity (HT-29 [5]): 73%; Activity (HT-29 [8]): 37%; Activity (A549 [9]): Active; Activity (HT-29 [10]): 37%; Activity (HT-29 [11]): 54%
COc1cc2c(c(OC)c1OC)-c1ccc(OC)c(=O)cc1[C@@H](NC(=O)CCl)CC2 | 7.54 | 7.91 | 8.34 | 8.34 | 20 | 55 | 2 | 22 | Activity (HT-29 [12]): 100%; Activity (HT-29 [13]): 66%; Activity (HT-29 [14]): 76%; Activity (HT-29 [15]): 74%; Activity (A549 [16]): Active
COc1cc2c(c(OC)c1OC)-c1ccc(OC)c(=O)cc1[C@@H](NC(=O)Cc1ccccc1)CC2 | 8.59 | 8.55 | 8.55 | 8.41 |  |  |  |  | Activity (A549 [17]): 19%; Activity (A549 [18]): 16%; Activity (A549 [19]): 60%; Activity (A549 [20]): 5%
COc1cc2c(c(OC)c1OC)-c1ccc(OC)c(=O)cc1[C@@H](NC(=O)CBr)CC2 | 7.79 | 7.59 | 7.86 | 7.84 | 19 | 53 | 3 | 25 | Activity (HT-29 [21]): 100%; Activity (HT-29 [22]): 35%; Activity (HT-29 [23]): 79%; Activity (HT-29 [24]): 44%; Activity (A549 [25]): Active
COc1cc2c(c(OC)c1OC)-c1ccc(OC)c(=O)cc1[C@@H](NC(=O)c1ccc(C)cc1)CC2 | 7.51 | 8.06 | 8.05 | 7.79 |  |  |  |  | Activity (A549 [26]): 26%; Activity (A549 [27]): 44%; Activity (A549 [28]): 13%; Activity (A549 [29]): 16%
COc1cc2c(c(OC)c1OC)-c1ccc(OC)c(=O)cc1[C@@H](NC(=O)c1ccccc1)CC2 | 8.30 | 8.00 | 8.09 | 7.89 |  |  |  |  | Activity (A549 [26]): 28%; Activity (A549 [27]): 29%; Activity (A549 [28]): 4%; Activity (A549 [29]): 40%

Second part, led by results:

pIC50 (MCF7) | pIC50 (A549 [1]) | pIC50 (HT-29 [2]) | SMILES | pIC50 (HEK293) | Activity (A549 [3]) [%] | Activity (A549 [4]) [%] | Activity (A549 [6]) [%] | Activity (A549 [7]) [%] | other results
8.35 | 7.89 | 8.64 | COc1cc2c(c(OC)c1OC)-c1ccc(OC)c(=O)cc1[C@@H](NC(=O)c1ccccc1Cl)CC2 | 8.23 | 26 | 55 | 3 | 11 | Activity (HT-29 [5]): 54%; Activity (HT-29 [8]): 32%; Activity (A549 [9]): Active; Activity (HT-29 [10]): 38%; Activity (HT-29 [11]): 54%
8.69 | 8.70 | 8.24 | COc1cc2c(c(OC)c1OC)-c1ccc(OC)c(=O)cc1[C@@H](NC(=O)c1ccccc1C)CC2 | 8.05 |  |  |  |  | Activity (A549 [26]): 14%; Activity (A549 [27]): 24%; Activity (A549 [28]): 8%; Activity (A549 [29]): 47%
8.39 | 7.51 | 8.00 | COc1cc2c(c(OC)c1OC)-c1ccc(OC)c(=O)cc1[C@@H](NC(=O)CI)CC2 | 7.72 |  |  |  |  | Activity (HT-29 [21]): 89%; Activity (HT-29 [22]): 42%; Activity (HT-29 [23]): 59%; Activity (HT-29 [24]): 42%
8.47 | 8.51 | 8.74 | COc1cc2c(c(OC)c1OC)-c1ccc(OC)c(=O)cc1[C@@H](NC(=O)c1cccc(Cl)c1)CC2 | 8.52 |  |  |  |  | Activity (HT-29 [5]): 59%; Activity (A549 [17]): 24%; Activity (A549 [18]): 15%; Activity (HT-29 [8]): 30%; Activity (A549 [9]): Active; Activity (HT-29 [10]): 20%; Activity (A549 [19]): 57%; Activity (A549 [20]): 6%; Activity (HT-29 [11]): 48%
